The target in data set [1] is T1, human 8-oxoguanine DNA glycosylase (OGG1) (Homo sapiens, UniProt O15527). The class given is biochemical. Conditions: for ΔΔG° cognate vs non-cognate ligand: from ratio of Ki values, T = 310 K; for increase in the affinity for OGG1 vs the corresponding non-cognate ligand: ratio of Ki (KM) values, vs dGMP, ss G11 or ds G11. Summed up:
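Recombinant human OGG1 from E. coli BL21(DE3), with active enzyme titrated by burst-phase kinetics. Reaction: 0.5 nM enzyme and 22 nM (2 × KM) oxoG ds substrate in 50 mM Tris–HCl pH 7.5, 100 mM NaCl, 1 mM EDTA, 1 mM DTT, 37°C, 2–10 min, NaOH-quenched. Competitor spans 0.1–10 × I50. Ki = I50/3; ΔG° = –RT ln Kd (310 K); ΔΔG° from differences.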

Data set [2] has as its system E. coli 8-oxoguanine DNA glycosylase (Fpg). The note with it: read-out: Ki (Fpg); cited from earlier work.
Data set [3] concerns the target T1, human 8-oxoguanine DNA glycosylase (OGG1). The note with it: cited from earlier work.
Setting [4] is: read-out: Ki (affinity for OGG1).

Like-named read-outs stand apart in the source and are kept apart here.

T1 sequence (O15527 whole entry): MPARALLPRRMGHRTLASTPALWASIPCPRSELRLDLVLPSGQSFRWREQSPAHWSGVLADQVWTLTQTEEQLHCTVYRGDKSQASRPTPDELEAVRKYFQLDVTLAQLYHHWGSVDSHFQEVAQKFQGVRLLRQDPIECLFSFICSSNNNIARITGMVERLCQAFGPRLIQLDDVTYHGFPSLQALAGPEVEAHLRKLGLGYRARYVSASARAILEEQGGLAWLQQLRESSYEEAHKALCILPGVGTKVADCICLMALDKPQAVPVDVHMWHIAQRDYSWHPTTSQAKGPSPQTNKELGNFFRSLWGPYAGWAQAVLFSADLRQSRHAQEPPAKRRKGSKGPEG

In general, Ki refers to a measure of affinity in units of concentration, obtained from inhibition or displacement. With `O=P(O)(O)O` [Pi, orthophosphate, reference compound], the affinity in data set [1] corresponds to a Ki of 68000 µM.
As to “dCdp(TCTCCCTTCGCTCCTTTCCTCT) (5'-dC with phosphate prefix in name, chemistry otherwise not given here) [G11]”, the Ki was 20 µM in data set [1] (setting [4]) and 10 µM in data set [2].
For the compound `Nc1nc2c([nH]c(=O)n2[C@H]2C[C@H](O)[C@@H](COP(=O)(O)O)O2)c(=O)[nH]1` [oxo-dGMP, reference compound], the “cleavage by OGG1” value in data set [3] was “not cleaved”. Also, in data set [1], the “ΔΔG° cognate vs non-cognate ligand” value is -0.8 kcal/mol and the “increase in the affinity for OGG1 vs the corresponding non-cognate ligand” value is on record as 4.1 fold. Further, the “tighter binding than one non-cognate d(pN)n unit within DNA” value in data set [1] (vs extrapolated Ki = 12 mM) is given as roughly 7.5 fold.
For dCdp(TCTCCCTTCXCTCCTTTCCTCT) [OG11], the “cleavage by OGG1” value in data set [3] is listed as “not cleaved”. Also, in data set [1], the “ΔΔG° cognate vs non-cognate ligand” value is roughly -3.3 kcal/mol and the “increase in the affinity for OGG1 vs the corresponding non-cognate ligand” value is 250 fold. Further, the Ki in data set [1] (setting [4]) turned out to be 0.08 µM.
Turning to r(pC)10, the Ki in data set [1] (setting [4]) was determined as 130 µM.
The same measure, in the same setting: with r(pA)10 the figure was 140 µM.

The record behind these values is paper PMC3113562 (Nucleic Acids Research, 2011).
